Measurements reported in ChEMBL document CHEMBL1126092, “Design, synthesis, and biological evaluation of novel 4-substituted 1-methyl-1,2,3,6-tetrahydropyridine analogs of MPTP” (J Med Chem, 1992).

Key:
[1] = substrate: CN1CC=C(Cc2ccccc2)CC1; assay: (§1) Tested against Monoamine oxidase B enzyme from bovine liver mitochondria
Procedure, shortened: (§2)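 Bovine liver mitochondrial MAO-B, 0.05 unit/mL (unit = 1 μmol benzylamine→benzaldehyde per min; equivalent to 3.7 nmol protein), incubated at 37 °C in 0.1 M sodium phosphate pH 7.4. Reaction started by substrate addition, final 0.1–3.0 mM. Product formation monitored spectrophotometrically, initial rates taken 30–180 s after enzyme addition. Apparent Vmax and KM from double reciprocal plot.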

[2] = substrate: CN1CC=C(OC(=O)N(C)C)CC1; assay: as §1; procedure, shortened: as §2
[3] = substrate: CN1CC=C(OC(=O)N(C)c2ccccc2)CC1; assay: as §1; procedure, shortened: as §2
[4] = substrate: CN1CC=C(Oc2ccccc2)CC1; assay: as §1; procedure, shortened: as §2
[5] = substrate: CN1CC=C(Sc2ccccc2)CC1; assay: as §1; procedure, shortened: as §2

B1: Amine oxidase [flavin-containing] B (Bos taurus) (protein)
chain: MSSKCDVVVVGGGISGMAAAKLLHDSGLNVIVLEARDRVGGRTYTLRNQKVKYVDLGGSYVGPTQNHILRLSKELGLETYKVNEVERLIHHTKGKSYPFRGSFPSVWNPITYLDHNNLWRTMDDMGREIPSDAPWKAPLAEQWDLMTMKELLDKICWTESSKQLAILFVNLCVTAEIHEVSALWFLWYVKQCGGTTRIFSTSNGGQERKFVGGSGQVSERIMDLLGDRVKLERPVIHIDQTGENVLVETLNHELYEAKYVISAVPPVLGMKIHFNPPLPMMRNQLITRVPLGSVIKSIVYYKEPFWRNMDYCGSMIIEGEEAPVAYALDDTKPDGSYPAIIGFILAHKARKLARLTKEERLKKLCDLYAKVLGSQEALHPVHYEEKNWCEEQYSGGCYTSYFPPGIMTQYGRVLRQPVGRIYFAGTETATHWSGYMEGAVEAGERAAREILHAMGKIPEDEIWLPEPESVDVPAKPITTTFLQRHLPSVPGLLKLIGLTTIFSATALGFLAHKRGLLVRI
- Km [1]: 83 µM
- Vmax [1]: 0.222 µM/min
- Km [2]: 7100 µM
- Vmax [2]: 0.401 µM/min
- Km [3]: 3850 µM
- Vmax [3]: 0.255 µM/min
- Km [4]: 234 µM
- Vmax [4]: 0.161 µM/min
- Km [5]: 80 µM
- Vmax [5]: 0.274 µM/min
